IDH1 R132H inh: blocks human IDH1 R132H reductase activity | O75874 | diaphorase/resazurin fluorescence, 60 min | inhibition, % at 10 µM | hit rate 0.18% among 70,000; in the data active means inhibition above about 34%; inconclusive means no clear call, values can overlap the other calls; inactive means below about 11%
Target sequence (O75874 whole entry R132H): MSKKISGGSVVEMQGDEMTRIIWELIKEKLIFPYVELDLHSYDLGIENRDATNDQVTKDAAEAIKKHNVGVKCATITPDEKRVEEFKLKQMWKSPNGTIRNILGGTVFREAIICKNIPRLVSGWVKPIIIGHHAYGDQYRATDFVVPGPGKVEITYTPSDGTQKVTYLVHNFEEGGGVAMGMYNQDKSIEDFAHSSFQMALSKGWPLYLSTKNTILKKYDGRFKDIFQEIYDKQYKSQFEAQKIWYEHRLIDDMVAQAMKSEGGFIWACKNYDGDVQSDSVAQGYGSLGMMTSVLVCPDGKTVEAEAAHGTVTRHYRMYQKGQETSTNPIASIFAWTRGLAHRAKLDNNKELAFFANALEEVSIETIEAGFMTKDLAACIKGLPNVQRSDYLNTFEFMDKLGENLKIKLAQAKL
T cruzi growth-1: blocks T. cruzi growth in NIH3T3 culture. inhibition, % at 8.34 µM. T. cruzi beta-gal in NIH3T3, GalScreen luminescence, 90 h. hit rate 5.9% among 77,000. AID 624255;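 active means mean inhibition above about 93%, with at least 55% of replicates each passing it, limit read from the data, passing the limit was not always enough; inconclusive means only one of those two conditions holds; inactive means neither condition holds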
GASC1 inh: blocks human GASC-1 (KDM4C) demethylase activity; Q9H3R0; GST-KDM4C 2-372, H3K9me3 peptide, LANCE TR-FRET; inhibition, % at 12.5 µM; hit rate 0.15% among 96,000; AID 720574;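 active means mean replicate inhibition above about 25%, with at least 55% of replicates also reaching it, limit read from the data, passing the limit was not always enough; inconclusive means only one of those two conditions met; inactive means neither condition met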
Target sequence (Q9H3R0 2-372 limits assumed): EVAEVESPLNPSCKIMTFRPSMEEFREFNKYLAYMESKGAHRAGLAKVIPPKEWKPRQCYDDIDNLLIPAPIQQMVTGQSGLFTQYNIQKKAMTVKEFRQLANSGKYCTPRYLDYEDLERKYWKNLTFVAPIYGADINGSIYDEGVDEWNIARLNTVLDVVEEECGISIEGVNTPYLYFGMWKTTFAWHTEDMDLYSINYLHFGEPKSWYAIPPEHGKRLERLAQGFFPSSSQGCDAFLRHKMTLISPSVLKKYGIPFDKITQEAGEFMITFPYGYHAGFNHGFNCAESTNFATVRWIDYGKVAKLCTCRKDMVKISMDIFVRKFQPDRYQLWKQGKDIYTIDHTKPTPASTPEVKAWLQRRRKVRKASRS
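Assay system: GST-GASC-1 enzyme fragment 2-372 | Amount: 10 nM enzyme | Medium: HEPES buffer, pH 7.5, plus ascorbate | Reagent: H3K9me3 peptide substrate, Fe(II), 2-oxoglutarate | Doses: Single-point compound screen | Incubation: 30 min demethylation and 1 h detection at room temperature | Measured by: LANCE TR-FRET, excitation 340 nm, emissions 618 and 671 nm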
T cruzi growth-2: inhibitors of T. cruzi proliferation; T. cruzi beta-gal in NIH3T3, GalScreen luminescence, 90 h; shares compounds with T cruzi growth-1; inhibition, % at 8.35 µM; hit rate 72% among 5,600;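 active means mean replicate inhibition above about 95% and at least 55% of replicates individually reaching it, limit read from the data; inconclusive means only one of the two criteria is met; inactive means neither criterion is met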
T cruzi growth-3: blocks T. cruzi growth in NIH3T3 host cells | shares compounds with T cruzi growth-1 | T. cruzi beta-gal in NIH3T3, GalScreen luminescence, 90 h | inhibition, % at 2.09 µM | hit rate 21% among 5,600 | AID 651740;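 active means mean inhibition above about 95%, with at least 55% of replicates also reaching it, limit read from the data; inconclusive means meets just one of the two conditions; inactive means meets neither condition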
NIH3T3 tox: cytotoxicity in mouse NIH/3T3 fibroblasts; shares compounds with T cruzi growth-1; NIH/3T3 viability, CellTiter-Glo ATP luminescence, 90 h; cytotoxicity (signal decrease), % at 8.35 µM; hit rate 14% among 5,600; AID 651742;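 active means mean signal decrease across replicates above about 35% based on untreated-well scatter, with enough replicates individually passing, limit read from the data; inconclusive means no rule stated though some were filed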
NIH3T3 tox 2: cytotoxicity in mouse NIH/3T3 fibroblasts | shares compounds with T cruzi growth-1 | NIH/3T3 viability, CellTiter-Glo ATP luminescence, 90 h | inhibition, % at 24.9 µM | hit rate 56% among 5,600 | AID 651744;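 active means mean loss of cell viability signal at or above a set limit, and enough replicates individually reaching it; inconclusive means meets only the mean limit or only the replicate share; inactive means meets neither condition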
Each line names hits and unclear results; the compound was inactive in the other large screens (follow-up assays come after a bar, where shown); ! = a repeat was not active. Many of the other results were omitted from the sample, so hits are more common in it than they were.

O=C(C[C@H]1C[C@H]2c3cc(NC(=O)NC4CCCC4)ccc3O[C@H]2[C@@H](CO)O1)NCC(F)(F)F	none (no result: T cruzi growth-1)
O=C(C[C@@H]1CC[C@@H]2[C@H](COC[C@H](O)CN2S(=O)(=O)c2cccc(Cl)c2)O1)Nc1ccccc1	none (no result: IDH1 R132H inh)
COc1ccc(NC(=O)Nc2ccc3c(c2)C(=O)N([C@@H](C)CO)C[C@@H](C)[C@@H](CN(C)C(=O)C2CCCCC2)OCCCC[C@@H](C)O3)cc1	none
C[C@@H]1CCCCO[C@@H](CN(C)Cc2ccc3c(c2)OCO3)[C@@H](C)CN([C@@H](C)CO)C(=O)c2cc(NC(=O)Nc3ccc4c(c3)OCO4)ccc2O1	none (no result: IDH1 R132H inh)
C[C@H](CO)N1C[C@H](C)[C@H](CN(C)C(=O)Nc2ccc3c(c2)OCO3)OCCCC[C@H](C)Oc2ccc(NC(=O)Nc3ccccc3)cc2C1=O	T cruzi growth-1 114 (no result: IDH1 R132H inh) | T cruzi growth-2 112 | T cruzi growth-3 inactive | NIH3T3 tox inactive | NIH3T3 tox 2 inactive
COc1ccc(Cl)cc1NC(=O)CN(c1cc([N+](=O)[O-])ccc1C)S(C)(=O)=O	none (no result: T cruzi growth-1, GASC1 inh)
CCCNC(=O)[C@@H]1[C@@H](CO)[C@@H]2Cn3c(ccc(-c4cccnc4)c3=O)[C@H]1N2C(=O)Nc1ccccc1	none (no result: IDH1 R132H inh)
C[C@@H]1CN([C@@H](C)CO)C(=O)c2cc(NS(=O)(=O)c3ccc(Cl)cc3)ccc2O[C@H]1CN(C)Cc1ccc(C(F)(F)F)cc1	none
C/C=C/c1ccc2c(c1)O[C@H](CN(C)C(=O)c1cccc(F)c1)[C@H](C)CN([C@H](C)CO)S2(=O)=O	none
Cc1ccc(S(=O)(=O)Nc2ccc3c(c2)C(=O)N([C@@H](C)CO)C[C@H](C)[C@@H](CN(C)Cc2ccc4c(c2)OCO4)OCCCC[C@H](C)O3)cc1	T cruzi growth-1 105 | T cruzi growth-2 102 | T cruzi growth-3 inactive | NIH3T3 tox inactive | NIH3T3 tox 2 80
O=C(Cc1ccccn1)N1CC2(C1)[C@H](c1ccccc1)[C@@H](CO)N2C(=O)c1ccccc1	none (no result: IDH1 R132H inh, T cruzi growth-1)
CN(C)CC#Cc1ccc([C@H]2[C@@H](CO)N3CCCCN(C(=O)C4CC4)C[C@H]23)cc1	T cruzi growth-1 102 (no result: IDH1 R132H inh, GASC1 inh) | T cruzi growth-2 inactive | T cruzi growth-3 inactive | NIH3T3 tox inactive | NIH3T3 tox 2 36
Cc1ccccc1S(=O)(=O)N1CC[C@H]2[C@H](CO)Nc3ccc(-c4ccc(C#N)cc4)cc3[C@H]21	T cruzi growth-1 115 (no result: IDH1 R132H inh) | T cruzi growth-2 107 | T cruzi growth-3 inactive | NIH3T3 tox 52 | NIH3T3 tox 2 69
C[C@@H]1CN([C@H](C)CO)S(=O)(=O)c2ccc(C#Cc3ccccn3)cc2O[C@H]1CN(C)C	none (no result: T cruzi growth-1)
COc1ccc2c3c(n(C)c2c1)[C@@H](CO)N(C(=O)CN1CCOCC1)CC31CN(C(=O)C2CC2)C1	none (no result: IDH1 R132H inh, T cruzi growth-1)
C[C@@H]1CN([C@@H](C)CO)S(=O)(=O)c2ccc(C#Cc3ccccn3)cc2O[C@@H]1CN(C)C	none (no result: T cruzi growth-1)
Cc1ccc(NC(=O)CCCC(=O)Nc2ccc(C)c(C)c2)cc1C	none (no result: T cruzi growth-1, GASC1 inh)
CNC(=O)CN(c1ccc(C)cc1)S(=O)(=O)c1ccccc1	none (no result: T cruzi growth-1, GASC1 inh)
O=C(C[C@@H]1CC[C@@H](NC(=O)NC2CCCCC2)[C@@H](CO)O1)NCc1ccc(F)cc1	none (no result: T cruzi growth-1)
Cc1ccccc1-c1ccc([C@@H]2[C@H](CO)N3CCCCN(S(=O)(=O)Cc4ccccc4)C[C@@H]23)cc1	none (no result: IDH1 R132H inh)
CN(C)C(=O)c1cccc(-c2ccc([C@H]3[C@@H](C#N)N(C(=O)C4CCCCC4)[C@H]3CO)cc2)c1	none (no result: IDH1 R132H inh)
O=C(NCc1ccncn1)[C@H]1[C@H](CO)[C@H]2Cn3c(ccc(-c4cccc(F)c4)c3=O)[C@H]2N1CC1CC1	none (no result: IDH1 R132H inh)
C[C@H](CO)N1C[C@H](C)[C@@H](CN(C)Cc2ccc(Cl)c(Cl)c2)Oc2ccc(NS(C)(=O)=O)cc2CC1=O	T cruzi growth-1 inconclusive | T cruzi growth-2 114.8 | T cruzi growth-3 inactive | NIH3T3 tox inactive | NIH3T3 tox 2 100.3
CCCNC(=O)N1C[C@@H](C)[C@H](OC)CN(C)C(=O)c2ccc(NC(=O)CC)cc2OC[C@H]1C	none (no result: IDH1 R132H inh, T cruzi growth-1)
Cc1ccc(S(=O)(=O)N(C)C[C@@H]2Oc3ncc(C#Cc4ccc(C(F)(F)F)cc4)cc3C(=O)N([C@H](C)CO)C[C@@H]2C)cc1	T cruzi growth-1 inconclusive | T cruzi growth-2 inactive | T cruzi growth-3 112.0 | NIH3T3 tox inactive | NIH3T3 tox 2 38.8
O=C(CNS(=O)(=O)c1ccccc1)Nc1cccc(Cl)c1Cl	none (no result: T cruzi growth-1, GASC1 inh)
Cc1cccnc1NC(=O)COc1ccc(Cl)cc1Cl	none (no result: T cruzi growth-1, GASC1 inh)
CC(C)CC#Cc1ccc2c(c1)O[C@H](CN(C)C(=O)Nc1ccccc1)[C@@H](C)CN([C@H](C)CO)S2(=O)=O	T cruzi growth-1 117! | T cruzi growth-2 107 | T cruzi growth-3 inactive | NIH3T3 tox inactive | NIH3T3 tox 2 inconclusive
C/C=C/c1ccc2c(c1)O[C@@H](CN(C)C(=O)c1ccccc1)[C@@H](C)CN([C@@H](C)CO)S2(=O)=O	none (no result: T cruzi growth-1)
CN(C)C(=O)c1cccc(-c2ccc([C@H]3[C@@H](C#N)N(C(=O)C4CCC4)[C@H]3CO)cc2)c1	T cruzi growth-1 102 (no result: IDH1 R132H inh) | T cruzi growth-2 inactive | T cruzi growth-3 inactive | NIH3T3 tox inactive | NIH3T3 tox 2 inactive
CO[C@H]1CN(C)C(=O)c2ccc(NC(=O)C3CC3)cc2OC[C@@H](C)N(CC2CCOCC2)C[C@@H]1C	none
COc1ccc(-c2cnc3c(c2)C(=O)N([C@H](C)CO)C[C@H](C)[C@@H](CN(C)C(=O)CN(C)C)O3)cc1	T cruzi growth-1 105.4 | T cruzi growth-2 inactive | T cruzi growth-3 inactive | NIH3T3 tox inactive | NIH3T3 tox 2 inactive
Cn1cnc(S(=O)(=O)N2CCCCN3[C@@H](CO)[C@H](c4ccc(C#CC5CCCC5)cc4)[C@@H]3C2)c1	T cruzi growth-1 106 (no result: IDH1 R132H inh) | T cruzi growth-2 inactive | T cruzi growth-3 inactive | NIH3T3 tox inactive | NIH3T3 tox 2 100
O=C(Nc1cccc(F)c1)N1CC(=O)N2[C@H](CO)[C@@H](c3ccc(C#Cc4cccnc4)cc3)[C@H]2C1	none (no result: IDH1 R132H inh, T cruzi growth-1)
C/C=C/c1ccc2c(c1)O[C@H](CN(C)C(=O)c1ccccc1)[C@H](C)CN([C@H](C)CO)S2(=O)=O	none (no result: T cruzi growth-1)
C[C@@H]1CN([C@@H](C)CO)C(=O)c2cccc(NC(=O)c3ccncc3)c2O[C@@H]1CN(C)Cc1ccc(Cl)c(Cl)c1	T cruzi growth-1 96.5 | T cruzi growth-2 99.9 | T cruzi growth-3 inactive | NIH3T3 tox inactive | NIH3T3 tox 2 inactive
COCC(=O)N(C)C[C@H]1Oc2ncc(C#Cc3ccc(F)cc3)cc2C(=O)N([C@H](C)CO)C[C@@H]1C	none (no result: IDH1 R132H inh, T cruzi growth-1)
C[C@@H]1CCCCO[C@H](CN(C)C(=O)Nc2ccc(C(F)(F)F)cc2)[C@@H](C)CN([C@H](C)CO)C(=O)c2cc(NS(=O)(=O)c3ccc(Cl)cc3)ccc2O1	T cruzi growth-1 104.3 | T cruzi growth-2 98.7 | T cruzi growth-3 inactive | NIH3T3 tox inactive | NIH3T3 tox 2 inactive
C[C@H](CO)N1C[C@H](C)[C@H](CN(C)S(=O)(=O)c2ccccc2)Oc2ncc(C#Cc3ccccc3)cc2C1=O	none

Screening results: PubChem BioAssay, Broad Institute
